The results in this text go back to ChEMBL document CHEMBL1127833, “Structure determination, pharmacological evaluation, and structure-activity studies of a new cyclic peptide substance P antagonist containing the new amino acid 3-prenyl-beta-hydroxytyrosine, isolated from Aspergillus flavipes” (J Med Chem, 1994).

One series deals with Substance-P receptor (Homo sapiens, UniProt P25103). The series is described as follows: Displacement of [125I]- substance P binding to human astrocytoma cells (NK1). In a few lines: (§1)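 Radioligand displacement at NK1 or NK2 sites, with Ki values averaged over two to eight determinations.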
Substance-P receptor, sequence (P25103 whole entry): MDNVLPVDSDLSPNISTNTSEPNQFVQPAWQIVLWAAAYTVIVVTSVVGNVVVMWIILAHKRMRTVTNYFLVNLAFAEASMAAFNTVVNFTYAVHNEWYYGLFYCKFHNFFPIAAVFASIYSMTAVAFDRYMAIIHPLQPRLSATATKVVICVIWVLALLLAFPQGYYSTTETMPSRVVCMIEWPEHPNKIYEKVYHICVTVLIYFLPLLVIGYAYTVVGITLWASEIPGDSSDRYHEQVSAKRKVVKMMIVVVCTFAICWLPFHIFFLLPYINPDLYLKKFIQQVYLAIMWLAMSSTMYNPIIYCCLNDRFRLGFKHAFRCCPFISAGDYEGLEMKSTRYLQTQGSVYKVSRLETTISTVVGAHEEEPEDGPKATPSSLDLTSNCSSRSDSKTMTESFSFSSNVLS
For orientation: Displacement assays read how much labelled ligand stays bound in the presence of the test substance.

In the next series the target is T1, Substance-K receptor (Homo sapiens, UniProt P21452).
T1 sequence (P21452 whole entry): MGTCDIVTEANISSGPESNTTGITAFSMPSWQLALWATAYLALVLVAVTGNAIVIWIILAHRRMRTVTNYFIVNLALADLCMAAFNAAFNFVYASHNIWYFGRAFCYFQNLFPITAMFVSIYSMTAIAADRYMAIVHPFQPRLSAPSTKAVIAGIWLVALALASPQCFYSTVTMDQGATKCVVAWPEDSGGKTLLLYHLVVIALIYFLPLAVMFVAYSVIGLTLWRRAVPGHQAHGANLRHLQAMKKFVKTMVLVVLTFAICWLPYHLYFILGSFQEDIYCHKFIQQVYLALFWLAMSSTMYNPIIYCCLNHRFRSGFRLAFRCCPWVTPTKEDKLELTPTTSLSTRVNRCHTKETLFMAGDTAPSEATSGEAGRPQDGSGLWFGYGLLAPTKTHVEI
In words: Displacement of [125I]-NKA substance P binding to human urinary bladder membrane protein (NK2). In a few lines:
as §1

The species entered for the next series is Cavia porcellus. The series is described as follows: substance P induced guinea pig ileum.
Series [1] in a line: Functional antagonism by the ability to inhibit substance P induced 45 [Ca2+] efflux in human astrocytoma cells. It is filed as cell-based. In a few lines:
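Human astrocytoma cells stimulated with 3 nM substance P; the antagonist's inhibition of 45Ca2+ efflux was measured. Efflux seen without SP and antagonist was subtracted. Mean ± SEM from at least three experiments.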

Turning to `COc1ccc(CC2NC(=O)CNC(=O)[C@H](C(C)C)NC(=O)CNC(=O)[C@@H]3CCCN3C(=O)[C@@H](Cc3c[nH]c4ccccc34)NC(=O)CNC2=O)cc1` (stereo partly drawn), the Ki (as a rule, the equilibrium dissociation constant of an inhibitor or competing ligand from its target) at Substance-P receptor is 72 µM; on Substance-K receptor it was 73 µM.

As to `CC(C)=CCc1cc(C(O)C2NC(=O)CNC(=O)[C@H](C(C)C)NC(=O)CNC(=O)[C@@H]3CCCN3C(=O)[C@@H](Cc3c[nH]c4ccccc34)NC(=O)CNC2=O)ccc1O` (stereo partly drawn), the Ki on Substance-P receptor is 8 µM; at Substance-K receptor, 3.8 µM. Further, the pA2 – broadly, a measure of antagonist potency on a negative log scale – in the series listed under Cavia porcellus was 5.23.

Turning to `CC(C)[C@@H]1NC(=O)CNC(=O)[C@@H]2CCCN2C(=O)[C@@H](Cc2c[nH]c3ccccc23)NC(=O)CNC(=O)[C@H](Cc2ccc(O)cc2)NC(=O)CNC1=O`, the Ki at Substance-P receptor and at Substance-K receptor was over 100 µM each time.

For the compound `CC(C)[C@@H]1NC(=O)CNC(=O)[C@@H]2CCCN2C(=O)[C@@H](Cc2c[nH]c3ccccc23)NC(=O)CNC(=O)[C@H](Cc2ccc(OC(C)(C)C)cc2)NC(=O)CNC1=O`, the Ki on Substance-P receptor amounted to 48 µM; at Substance-K receptor it was 27 µM.

Turning to `CC(C)[C@@H]1NC(=O)CNC(=O)[C@@H]2CCCN2C(=O)C(Cc2c[nH]c3ccccc23)NC(=O)CNC(=O)[C@H](Cc2ccc(OC(C)(C)C)cc2)NC(=O)CNC1=O` (single isomer, unassigned), the values for the Ki on Substance-P receptor and on Substance-K receptor were 93 µM and 31 µM, respectively.

Consider `COc1ccc(C(O)C2NC(=O)CNC(=O)[C@H](C(C)C)NC(=O)CNC(=O)[C@@H]3CCCN3C(=O)[C@@H](Cc3c[nH]c4ccccc34)NC(=O)CNC2=O)cc1CC=C(C)C` (stereo partly drawn), for which the Ki at Substance-P receptor was found to be 0.12 µM; on Substance-K receptor, 1.6 µM. The IC50 (commonly the concentration at which inhibition is half-maximal) in series [1] was found to be 0.43 µM.

In the case of `COc1ccc(C(O)C2NC(=O)CNC(=O)[C@H](C(C)C)NC(=O)CNC(=O)[C@@H]3CCCN3C(=O)[C@@H](Cc3c[nH]c4ccccc34)NC(=O)CNC2=O)cc1` (stereo partly drawn), the Ki at Substance-P receptor stood at 18 µM; at Substance-K receptor it was 33 µM.

On to `CC(C)[C@@H]1NC(=O)CNC(=O)[C@@H]2CCCN2C(=O)[C@@H](Cc2c[nH]c3ccccc23)NC(=O)CNC(=O)C(C(O)c2ccc(O)cc2)NC(=O)CNC1=O` (stereo partly drawn), for which the Ki at Substance-P receptor and on Substance-K receptor was over 100 µM throughout.
